PKA-R1A activ: activates the PKA-R1A holoenzyme complex; hit rate 0.083% among 340,000; activation, % at 11.4 µM; PKA-R1A dissociation, Cy5-IP20 fluorescence polarization; scaled: DMSO 0%, 113 µM cGMP 100%; P00514+P68181;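 active = percent activation above the mean of all tested compounds plus 3 SD, cut at about 19% in these data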;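 also: higher means more PKAc released from R1A so a rise in polarization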
HKDC1 inh: HKDC1 (human) hexokinase inhibition; inhibition, % at 20 µM; Q2TB90; AID 493160; hit rate 0.16% among 340,000; recombinant HKDC1, G6PDH/diaphorase resazurin coupled fluorescence;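 active = inhibition above about 35% when tested at 20 µM, limit read from the data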
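test system = in-house recombinant HK5 (HKDC1) enzyme | amount = HKDC1 at 5 µg/mL | control set = DMSO-enzyme wells negative, buffer-substituted wells positive | compound = one dose of 20 µM, 1% DMSO | schedule = reaction time 90 min, room temperature, protected from light | technique = resorufin fluorescence at 613 nm | reagent = glucose with 1 mM ATP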
PfGluPho inh: PfG6PD (Plasmodium falciparum) enzyme inhibition; hit rate 0.78% among 350,000; PfGluPho enzyme, NADPH resazurin-diaphorase fluorescence; inhibition, % at 20 µM; AID 504690;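 active = inhibition reaching at least a set limit at 20 µM in the primary screen, cut at about 59% in these data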
PKA-R2B act: activates the human PKA-R2B holoenzyme complex. PKA-R2B holoenzyme dissociation, Cy5-IP20 fluorescence polarization; R2B truncated from residue 108, S112A mutant; 0% DMSO only, 100% 113 µM cGMP. hit rate 0.079% among 340,000. activation, % at 11.4 µM. P22694+P31323. AID 504700;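 active = activation above a cutoff set at the mean over all compounds plus 3 SD, cut at about 18% in these data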;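 also: higher means more holoenzyme dissociation and a rise in polarization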
ATG4B inh: ATG4B (human) cysteine protease inhibition; ATG4B cleavage of LC3-PLA2, NBD-HPC fluorescence, 1 h; inhibition, % at 8.33 µM; hit rate 0.51% among 340,000; AID 504462; in the data active = inhibition above about 40%
Target sequence (Q9Y4P1 whole entry, looked up): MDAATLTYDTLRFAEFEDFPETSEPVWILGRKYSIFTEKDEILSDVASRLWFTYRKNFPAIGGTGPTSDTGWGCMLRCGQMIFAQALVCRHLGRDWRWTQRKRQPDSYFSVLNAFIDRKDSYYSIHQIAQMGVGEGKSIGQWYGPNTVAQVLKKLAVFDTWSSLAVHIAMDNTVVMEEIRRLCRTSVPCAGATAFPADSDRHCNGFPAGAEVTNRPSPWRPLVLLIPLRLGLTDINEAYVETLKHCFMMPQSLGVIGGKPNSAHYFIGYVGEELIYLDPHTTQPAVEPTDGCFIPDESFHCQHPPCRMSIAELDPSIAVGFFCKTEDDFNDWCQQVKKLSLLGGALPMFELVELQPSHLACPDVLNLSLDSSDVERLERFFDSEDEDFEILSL
T cell modulator: T cell immune modulation candidate | 2C CD8+ T cell-vesicle binding, flow cytometry; active compounds read low | response (vesicle binding), % at 7 µM | hit rate 0.068% among 330,000 | AID 2052;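 active = response, share of CD8 T cells binding vesicles, and their 90th percentile fluorescence all below set limits, cut at about 80% in these data, passing the limit was not always enough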;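 also: values below 100% mean blocked vesicle binding to the CD8+ T cells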
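Also added: QL9-peptide-loaded Drosophila micro-vesicles bearing Ld, ICAM-1 and B7-1; Test system: purified 2C TCR transgenic mouse naive CD8+ T cells; Measured by: cytometric PE anti-B7-1 and Alexa647 anti-CD8 signals after 1% paraformaldehyde fixation; Timing: binding step 1.5 h, 37 °C, antibody labelling 20 min, ice.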
PfGluPho conf: PfG6PD inhibition, single-dose confirmed | inhibition, % at 20 µM | shares compounds with PfGluPho inh | recombinant PfGluPho, NADPH-diaphorase-resazurin fluorescence | hit rate 34% among 2,400 | AID 504753;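 active = inhibition of at least 50% at 20 µM in any single replicate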
Diaphorase 10uM: counter-screen for P. falciparum G6PD inhibitors: diaphorase inhibitors, oxidizers. shares compounds with PfGluPho inh. diaphorase-coupled resazurin reduction, fluorescence, NADPH 10 uM. inhibition, % at 20 µM. hit rate 39% among 820;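 active = average inhibition reaching 50% or more with the compound at 20 µM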;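 also: resorufin red fluorescence formed as diaphorase reduces resazurin using NADPH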
Diaph ctr 30uM: diaphorase inhibition or oxidation at 30 uM NADPH; shares compounds with PfGluPho inh; Diaphorase/resazurin coupled assay, resorufin fluorescence; inhibition, % at 20 µM; hit rate 29% among 820; AID 504863;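 active = inhibition averaging 50% or more, tested at 20 µM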
Each line names hits and unclear results; the compound was inactive in the other large screens (follow-up assays come after a bar, where shown); ! = a repeat was not active. Compounds with a hit are over-represented: about 1.6% of the library has one in this group of screens.

CCOC(=O)C1=C(C)Nc2nc(SCC)nn2C1c1ccc(OC)cc1 (stereo not drawn)	none
COc1ccc(-n2c(=S)[nH]c3sc(-c4ccccc4)cc3c2=O)c(OC)c1	none
N#C/C(=C\c1ccc[nH]1)C(=O)Nc1ccccc1[N+](=O)[O-]	none
COc1ccc([C@@]2(C(C)C)ON(c3ccccc3C(F)(F)F)C2=O)cc1	none
[O-]/[N+](=C\c1ccncc1)c1ccccc1	PfGluPho inh 74 | PfGluPho conf 52 | Diaphorase 10uM inactive | Diaph ctr 30uM inactive
COc1ccc(C(=O)Nc2nc3ccccc3s2)c(OC)c1	PfGluPho inh 76 | PfGluPho conf inactive
CCS(=O)(=O)N1CCN(c2ccc([N+](=O)[O-])c(NC(C)c3ccccc3)c2)CC1 (stereo not drawn)	PfGluPho inh 78.0 | PfGluPho conf 54.4 | Diaphorase 10uM inactive | Diaph ctr 30uM inactive
Cc1ccc(C(=O)Nc2ccc3nc(C)sc3c2)s1	none
CCOC(=O)/C(=N/Nc1ccccc1OC)N1CCCc2ccccc21	none
CC(C)[C@H](NC(=O)c1ccccc1)C(=O)Nc1cccc(S(=O)(=O)N2CCOCC2)c1	none
Cc1oc2ccc(OC(=O)c3cccs3)cc2c1C(=O)OC(C)C	none
COc1ccc(N=C2C(=Nc3ccc(OC)cc3)N(c3ccc(OC)cc3)C(=S)N2C(=O)c2ccc(OC)cc2)cc1	none
C=CC[C@H](CC(=O)OC(C)(C)C)C(=O)OC[C@@H]1CCCN1C(=O)[C@@H](CC=C)CC(=O)NCCO	none
Cc1ccc(Cc2c(-c3ccc(C#N)cc3)nc3ccc(Br)cn23)cc1	none (no result: HKDC1 inh, ATG4B inh, T cell modulator)
C=CCn1c(SCC(=O)O)nnc1-c1cccs1	none
Brc1ccc2nc(-c3c[nH]c4ccccc34)cn2c1	PfGluPho inh 93.3 | PfGluPho conf inactive
COc1ccc(NC(=O)c2nc3ccccc3s2)cc1	PfGluPho inh 79 | PfGluPho conf inactive
COc1ccccc1C(=O)Nc1nc2ccccc2s1	none
CCOC(=O)/C(=N/Nc1ccccc1)N1CCCc2ccccc21	PfGluPho inh 94.9 | PfGluPho conf inactive
CCCOc1cc(NCc2ccccc2)c2ncn(C(C)C)c2c1	PfGluPho inh 77.4 | PfGluPho conf inactive
O=C(O)c1cccc(NC(=S)N/N=C/c2ccccn2)c1	PfGluPho inh 68 | PfGluPho conf inactive
COc1cccc(-c2nn(C)c3sc(C(=O)NCc4ccc5c(c4)OCO5)cc23)c1	none
O=c1[nH]c2ccc(NS(=O)(=O)c3ccc(Cl)cc3)cc2[nH]1	PfGluPho inh 64 | PfGluPho conf inactive
COc1ccc(OCC(=O)OCC(=O)Nc2ccc3[nH]c(=O)[nH]c3c2)cc1	none
CCN(c1ccccc1)S(=O)(=O)c1ccc(N2CCN(c3ccc(O)cc3)CC2)nc1	PfGluPho inh 75.8 | PfGluPho conf inactive
CCOC(=O)C1=C(C)Nc2ncnn2C1c1ccc(N(C)C)cc1 (stereo not drawn)	PfGluPho inh 61! | PfGluPho conf inactive
Nc1cc(OCC(F)(F)F)cc([N+](=O)[O-])c1	none
Clc1ccc(Nc2ncnc3c2cnn3-c2ccccc2)cc1	PfGluPho inh 111.1 | PfGluPho conf inactive
C#CCOCCOCCOCCNc1nc(N2CCN(C(=O)CCCCCCCCCCNC(=O)[C@H](CCC(=O)O)n3cc(CCCCCN)nn3)CC2)nc(N2CCN(C(=O)CCCCCCCCCCNC(=O)[C@@H]([C@H](C)O)n3cc(C)nn3)CC2)n1	none
OCc1ccccc1CNCc1ccccc1	none
Cc1sc2nc(-c3ccc(Br)cc3)oc(=O)c2c1C	none
Cc1ncc(CN2CCCC(C(=O)Nc3ccc(-c4cccc(F)c4)cc3)C2)n1C (stereo not drawn)	none
C#CCOCCOCCOCCNc1nc(N2CCN(C(=O)CCCCCCCCCCNC(=O)[C@H](CCCCN)n3cc(CCO)nn3)CC2)nc(N2CCN(C(=O)CCCCCCCCCCNC(=O)[C@@H]([C@H](C)O)n3cc(C)nn3)CC2)n1	PfGluPho inh 66.0 | PfGluPho conf inactive
Cc1cccc(OCC(=O)Nc2ccccc2N2CCCC2)c1C	none
Cc1ccsc1/C=N/NC(=O)c1cccc(S(=O)(=O)Nc2ccccc2Cl)c1	PfGluPho inh 64.3 | PfGluPho conf 60.4 | Diaphorase 10uM inactive | Diaph ctr 30uM inactive
N#Cc1ccc(-c2nc3ccc(Br)cn3c2Cc2ccccc2)cc1	PfGluPho inh 89 (no result: HKDC1 inh, ATG4B inh, T cell modulator) | PfGluPho conf inactive
COCC(C)n1c(C)cc(C(=O)CSc2nc(C)c(C)c(C)n2)c1C (stereo not drawn)	PfGluPho inh 60 | PfGluPho conf inactive
CCOc1cc(/C=N/O)cc(Br)c1OCc1ccc(Cl)cc1	PfGluPho inh 76.3 | PfGluPho conf inactive
CCOC(=O)C1=C(C)Nc2nc(=S)[nH]n2C1c1ccc(Cl)cc1 (stereo not drawn)	PfGluPho inh 61 (no result: T cell modulator) | PfGluPho conf inactive
Cc1ccccc1-c1cccc([C@@H]2C[C@H]3[C@H](CON3C)CN2Cc2ccccc2)c1	none (no result: T cell modulator)
O=C(Cn1sc2ccccc2c1=O)NC12CC3CC(CC(C3)C1)C2	PfGluPho inh 125 | PfGluPho conf 106 | Diaphorase 10uM inactive | Diaph ctr 30uM inactive
O=C1Nc2ccc(S(=O)(=O)NCc3ccco3)c3cccc1c23	PfGluPho inh 62.9 | PfGluPho conf inactive
O=C1c2ccccc2C(Nc2ccc3c(c2)OCO3)N1Cc1ccc2c(c1)OCO2 (stereo not drawn)	PfGluPho inh 60 | PfGluPho conf inactive
CCN(CC(=O)Nc1ccc(NC(C)=O)cc1)C(=O)c1ccccc1SCC(=O)N1CCCC1	none
Cc1ccc(S(=O)(=O)N2CCOCC2)cc1NC(=O)Cn1nc(C)c([N+](=O)[O-])c1C	none
C=CCOC(=O)C1=C(C)N=c2s/c(=C3\C(=O)N(CC(=O)O)c4ccccc43)c(=O)n2C1c1ccc(OC)cc1 (stereo not drawn)	PfGluPho inh 60 | PfGluPho conf inactive
O=C(Cc1c(Cl)cccc1Cl)OCC(=O)c1ccc[nH]1	none (no result: HKDC1 inh, ATG4B inh, T cell modulator)
CSc1ccc(C2Nc3cccc4cccc(c34)N2)cc1	PfGluPho inh 63.6 | PfGluPho conf inactive
O=C(Cn1sc2ccccc2c1=O)Nc1ccccc1	PfGluPho inh 122 (no result: HKDC1 inh, ATG4B inh, T cell modulator) | PfGluPho conf 107 | Diaphorase 10uM inactive | Diaph ctr 30uM inactive

Screens: PubChem, several laboratories
